Laboratory results taken from ChEMBL document CHEMBL4334447, “Discovery of 4-Aminoquinoline-3-carboxamide Derivatives as Potent Reversible Bruton's Tyrosine Kinase Inhibitors for the Treatment of Rheumatoid Arthritis” (J Med Chem, 2019).

Assay: Kinetic aqueous solubility of the compound in pH 7.4 phosphate buffered saline incubated for 24 hrs under shaking condition by HPLC analysis
Type: physicochemical
Conditions: read-out: Kinetic_solubility
Summary of the method: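 Dry powder shaken 24 h at 25 °C in 0.1 M phosphate buffer, pH 7.4, then filtered through a 0.45 µm membrane. Concentration determined by HPLC against a standard of the compound in DMSO. Mean of three separate assays in triplicate.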

solubility kinetic at 24 h: < 0.05 µg/mL
SMILES: Cc1cc2cn[nH]c2cc1-c1cccc2c(N)c(C(N)=O)nnc12
